TRPC4 block = inhibitors of mouse TRPC4 channel, primary screen, Fluo4 calcium, HEK293 TRPC4beta/mu-opioid cells; AID 2247, 2010; 300,000 tested, 0.39% active; Short transient receptor potential channel 4 (Mus musculus), Q9QUQ5; DAMGO-evoked Fluo4 calcium flux; hits give low values; B-score at 10 µM;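 active means B-score over 3 SD under the library average, no early fluorescence shift, positive overall ratio signal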
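material = TRPC4beta/mu-opioid receptor HEK293 cell line | probe or stimulus = sequential submaximal and maximal DAMGO stimulation | compound dosing = one concentration per compound | measured by = Fluo4 Ca2+ flux fluorescence | evaluation = integrated fluorescence ratio relative to baseline, converted to per-well B score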
TRPC6 act = mouse TRPC6 channel activators, primary screen, cell-based, HEK293, membrane potential dye. HEK293-TRPC6 membrane potential dye fluorescence; hits give high values. 310,000 tested, 0.13% active. B-score at 10 µM;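 active means B-score of the integrated fluorescence ratio above library mean plus 3 SD, and starting fluorescence ratio within library mean plus 5 SD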;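 further: higher score means more depolarization so channel activation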
TRPC6 inhibitor = mouse TRPC6 channel inhibitors, primary screen, cell-based, HEK293, membrane potential dye; Short transient receptor potential channel 6 (Mus musculus), Q61143; ACh-evoked depolarization; hits give low values; B-score at 10 µM; 310,000 tested, 1.1% active;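 active means B-score under library mean minus 3 SD, initial fluorescence not abnormally high, positive integrated signal ratio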;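 further: B-score derived from integrated fluorescence ratio over the kinetic read; more negative B-score means stronger inhibition of depolarization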
TRPC4 agonist = activators of mouse TRPC4 channel, primary screen, Fluo4 calcium, HEK293 TRPC4beta/mu-opioid cells; Fluo4 calcium fluorescence; hits give high values; 310,000 tested, 0.49% active; Short transient receptor potential channel 4 (Mus musculus), Q9QUQ5; B-score at 10 µM;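 active means B-score above 5 SD of library B-scores, and initial fluorescence ratio not above library mean plus 5 SD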;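 further: positive B-score marks a calcium rise read as TRPC4 activation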
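Assay system: HEK293 cells stably co-expressing mouse TRPC4beta and mu-opioid receptor / Timing: Fluo4 dye loading 45 min at room temperature, 110 s recording / Signal: Fluo4 calcium-sensitive dye fluorescence, kinetic, 1 Hz baseline / Read-out: integrated baseline-normalised fluorescence ratio, converted to per-well B score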
TRPC4 potent = positive allosteric modulators of TRPC4, primary screen, cell-based, mouse TRPC4beta, HEK293 mu-opioid, Fluo-4 calcium | DAMGO EC20, Fluo-4 Ca2+ flux; hits give high values | B-score at 10 µM | 310,000 tested, 0.42% active;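 active means B-score of calcium response area above 5 SD of library B-scores, with initial fluorescence ratio within 5 SD of library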;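 further: B-score of integrated fluorescence ratio over time as area under calcium response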
TRPC4 sel inh 2 = second check of whether TRPC6 inhibitors also affect mouse TRPC4; AID 2776; shares compounds with TRPC6 inhibitor; 920 tested, 42% active; inhibition, % at 10 µM; HEK293 TRPC4/MOR, membrane potential dye fluorescence; channel activated by saturating DAMGO dose;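 active means compounds whose fluorescence signal differed from control wells by over 3 SD, either direction, in both duplicate plates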
TRPC4 spec = mouse TRPC4 modulation by TRPC6 hits, confirmation, selectivity assay for TRPC6 inhibitor project, cell-based, HEK293 TRPC4/mu-opioid, membrane potential dye. AID 2777, 2010. activity change, negative = inhibition, % at 10 µM. 920 tested, 61% active. membrane potential fluorescence. shares compounds with TRPC6 inhibitor;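 active means rise or fall in signal beyond 3 SD of buffer-only wells in both replicate plates, either sign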;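 further: integrated kinetic ratio of fluorescence range over baseline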
HEK293 MPD ctr 2-1 = nonspecific membrane potential effects, parental HEK293, confirmation, counter-screen for TRPC6 inhibitor project, cell-based, second counter screen | parental HEK293 membrane potential dye fluorescence; maximal acetylcholine challenge after compound addition | signal change vs control, % at 10 µM | 920 tested, 31% active | AID 2779, 2010 | shares compounds with TRPC6 inhibitor;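 active means membrane potential signal moving either way by over 3 SD of the maximum-effect control, in both duplicate plates, meaning non-specific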
HEK293 MPD ctr-1 = membrane potential modulation in parental HEK293, confirmation, counter-screen for TRPC6 inhibitor project, cell-based | shares compounds with TRPC6 inhibitor | parental HEK293 membrane potential dye fluorescence | membrane potential signal change, % at 10 µM | 920 tested, 60% active | AID 2780, 2010;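 active means membrane potential signal shifting up or down by more than 3 SD of buffer-only wells, on both duplicate plates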
HEK293 MPD ctr-2 = parental HEK293 membrane potential modulation, confirmation, counter-screen for TRPC6 modulator project, cell-based; shares compounds with TRPC6 inhibitor; membrane potential dye fluorescence; membrane potential signal change, % at 10 µM; 2,400 tested, 51% active;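 active means membrane potential signal moves up or down beyond 5 SD from buffer-only wells, on both duplicate plates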
HEK293 MPD ctr 2-2 = second counter-screen for TRPC6 modulators: effect in parental HEK293 cells; shares compounds with TRPC6 inhibitor; membrane potential dye fluorescence; after compound, maximal acetylcholine stimulation; inhibition, % at 10 µM; 2,400 tested, 14% active; AID 488926;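 active means membrane potential signal drops by more than 5 SD from the mean control signal, in both duplicate plates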;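 further: plate controls were acetylcholine ECmax control wells for no effect and buffer only wells for full effect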
TRPC4 ctr mod = TRPC4 modulation by TRPC6 hit compounds, confirmation, selectivity assay for TRPC6 modulator project, cell-based, HEK293 TRPC4/mu-opioid, membrane potential dye, mouse. shares compounds with TRPC6 inhibitor. membrane potential fluorescence. percent change from control (negative = decrease, positive = increase), % at 10 µM. 2,400 tested, 69% active. AID 488927, 2010;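 active means membrane potential signal moved up or down beyond 5 SD of buffer control wells, in both duplicate plates, actives on both sides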;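 further: plate controls were assay buffer wells for no effect and DAMGO maximal-effect wells for full effect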
TRPC4/MOR inh 2 = mouse TRPC4 off-target activity of TRPC6 modulators, second screen | shares compounds with TRPC6 inhibitor | HEK293 TRPC4/mu-opioid, membrane potential dye fluorescence; stimulated with maximal-effect DAMGO | inhibition, % at 10 µM | 2,400 tested, 55% active;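 active means drop in membrane potential signal beyond 5 SD of the control wells in both duplicate plates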;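 further: TRPC4 counter screen for TRPC6 hits run under conditions tuned for TRPC6 not TRPC4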
TRPC6 block conf = mouse TRPC6 channel inhibitors, confirmation, HEK293 cells, membrane potential dye, duplicate | shares compounds with TRPC6 inhibitor | 3,300 tested, 43% active | inhibition, % at 10 µM | ACh-evoked depolarization;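 active means fluorescence ratio falls more than 5 SD below the full-stimulation control mean, in both duplicate runs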;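 further: integrated fluorescence ratio of peak minus minimum over baseline after agonist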
TRPC6 act confirm = mouse TRPC6 channel activators, confirmation, HEK293 cells, membrane potential dye, duplicate; shares compounds with TRPC6 inhibitor; HEK293-TRPC6 membrane potential dye fluorescence, FDSS; activation, % at 10 µM; 2,800 tested, 11% active; AID 488961, 2010;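 active means ratio signal rise beyond 5 SD above unstimulated control wells' mean, seen in both duplicate runs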;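 further: plate controls were buffer EC0 wells for no effect and acetylcholine ECmax response for full effect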
* = called active by the depositor; i = inactive; . = no result given; ! = not active in a repeat. Hits are enriched below; roughly 2.3% of the tested compounds scored in any of these assays.

SMILES	TRPC4 block	TRPC6 act	TRPC6 inhibitor	TRPC4 agonist	TRPC4 potent	HEK293 MPD ctr-2	HEK293 MPD ctr 2-2	TRPC4 ctr mod	TRPC4/MOR inh 2	TRPC6 block conf	TRPC6 act confirm	others
Nc1c2ccccc2nc2ccccc12	i	i	-10*	i	i	.	.	.	.	66.5%*!	i	TRPC4 sel inh 2=43.0%*;TRPC4 spec=-36.9%*;HEK293 MPD ctr 2-1=32.0%*;HEK293 MPD ctr-1=-420.5%*
NCCNc1ccc(C(=O)N2c3ccccc3Sc3ccccc32)cc1[N+](=O)[O-]	i	i	-6.19*	i	i	i	i	-10.0%*	59.5%*	54.5%*	i
CN(CC(=O)Nc1ccc(Cl)cc1)C(=O)CNC(=O)c1ccc(Br)o1	i	i	i	i	i	.	.	.	.	.	.
Cc1ccc(C(C)NC(=O)c2ccc3c(c2)OCO3)cc1C (centres undefined)	i	i	i	i	i	.	.	.	.	.	.
COC(=O)c1sccc1NC(=O)c1ccccc1F	i	i	-6.29*	i	i	i	i	i	i	i	i
O=C(Cn1c(=O)cnc2ccccc21)NC1CCC(O)CC1 (centres undefined)	i	i	i	i	i	.	.	.	.	.	.
Cc1cccc(OCCOCCN2CCOCC2)c1C	i	i	i	i	i	.	.	.	.	.	.
Cc1cccn2c(=O)c(/C=C(\C#N)C(=O)NC3CCS(=O)(=O)C3)c(N3CC(C)OC(C)C3)nc12 (centres undefined)	i	i	-5.02*	i	i	i	i	-13.5%*	i	i	i
COc1ccc(/C=N/n2c(-c3n[nH]c4c3CCC4)n[nH]c2=S)cc1	i	i	-5.01*	i	i	i	i	i	i	i	.
O=C(Cc1ccc([N+](=O)[O-])cc1)Nc1ccc2c(c1)CCC2	i	i	-5.21*	i	i	i	i	i	i	i	i
C=CCn1c2ccccc2c2nnc(SCCN3CCCCC3)nc21	i	i	-8.64*	i	i	.	.	.	.	i	i	TRPC4 sel inh 2=73.0%*;TRPC4 spec=-14.4%*;HEK293 MPD ctr 2-1=i;HEK293 MPD ctr-1=-154.0%*
O=[N+]([O-])c1cc(S(=O)(=O)Nc2ccccc2)ccc1N1CCN(c2ccc(O)cc2)CC1	i	i	i	i	i	.	.	.	.	.	.
CC1=C[C@H]2OC(=O)[C@@H](C)[C@H]2C[C@@H]2[C@H]1C[C@@H](O)[C@@]2(C)O	i	i	i	i	i	.	.	.	.	.	.
CCC(C)(C)n1nnnc1C(c1ccc2ncccc2c1)N1CCCC(C)C1 (centres undefined)	i	i	-7.22*	i	i	.	.	.	.	i	.	TRPC4 sel inh 2=i;TRPC4 spec=27.2%*;HEK293 MPD ctr 2-1=i;HEK293 MPD ctr-1=15.7%*
Cc1cc(C)n(-c2nc(SCCN(C)C)c3c4c(sc3n2)CCCC4)n1	i	i	-6.14*	95*	i	i	i	i	71.5%*	45.5%*	i
CCOC(=O)Cn1c(=N)n(CCOc2ccc(Br)cc2)c2ccccc21	i	i	-7.74*	i	i	.	.	.	.	55.0%*	i	TRPC4 sel inh 2=43.5%*;TRPC4 spec=0.5%*;HEK293 MPD ctr 2-1=i;HEK293 MPD ctr-1=3.0%*
CC(=O)Nc1ccc2nc(NS(=O)(=O)c3ccc(C)cc3)sc2c1	i	i	i	i	i	.	.	.	.	.	.
Oc1ccccc1Nc1nc(NCC2CCCO2)c2ccccc2n1 (centres undefined)	i	i	-14.7*	i	i	.	.	.	.	74.6%*	i	TRPC4 sel inh 2=28.5%*;TRPC4 spec=-22.0%*;HEK293 MPD ctr 2-1=i;HEK293 MPD ctr-1=-273.0%*
Clc1ccccc1Cc1noc(CN2CCCCC2c2ccccn2)n1 (centres undefined)	i	i	i	i	i	.	.	.	.	.	.
CN(C)c1ccc(-c2nc3cnccn3c2Nc2ccc3c(c2)OCCO3)cc1	i	i	-5.33*	i	i	i	i	-11.0%*	62.5%*	i	i
CC1CN(c2ccc([N+](=O)[O-])c(NCCOc3ccccc3)c2)CCN1 (centres undefined)	i	i	-7.31*	i	i	.	.	.	.	i	i	TRPC4 sel inh 2=i;TRPC4 spec=-10.7%*;HEK293 MPD ctr 2-1=i;HEK293 MPD ctr-1=-142.5%*
Cc1ccc(-n2c3nc(=O)[nH]c(=O)c-3cc3c(C)nn(-c4ccccc4)c32)c(C)c1	i	i	i	i	i	.	.	.	.	.	.
COc1ccccc1NC(=O)c1ccc(NC(=O)CN(C)Cc2ccccc2F)cc1	i	i	i	i	i	.	.	.	.	.	.
Cc1ccc2sc(N(CCCN(C)C)C(=O)c3nc4ccccc4s3)nc2c1C	i	i	i	i	i	.	.	.	.	.	.
C=CCNC(=O)/C(C#N)=C/c1ccc2c(c1)OCCO2	i	i	i	i	i	.	.	.	.	.	.
